Measurements from ChEMBL document CHEMBL1125274, “Persistent binding of fatty acyl derivatives of naltrexamine to opioid receptors” (J Med Chem, 1991).

Legend:
[1] = biological target: T1, Opioid receptor (Mus musculus) (UniProt P42866+P32300+P33534); test: (§1) Inhibition of [3H]dihydromorphine binding to mouse brain membranes as percentage of Opioid receptor occupancy
[2] = biological target: T1, Opioid receptor (Mus musculus); test: as §1; remark: listed apart in the source
[3] = biological target: T1, Opioid receptor (Mus musculus); test: Binding to mouse brain membranes expressed as percentage of Opioid receptors occupancy determined from difference in specific binding of [3H]dihydromorphine obtained prewashed.; details: Membrane
In short: (§2)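 Applies to membranes washed before ligand exposure. Mouse brain membranes in Hepes buffer pH 7.4 are incubated with ligand for 30 min at 25 °C. Occupancy is taken from the reduction in specific binding of [3H]dihydromorphine (2 nM final, 20 min at 25 °C; nonspecific binding with 1 µM naltrexone) versus a ligand-free control. Mean ± SD of triplicates.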

[4] = biological target: T1, Opioid receptor (Mus musculus); test: Binding to mouse brain membranes expressed as percentage of Opioid receptors occupancy determined from difference in specific binding of [3H]dihydromorphine obtained after 10 wash procedures; details: Membrane
In short: (§3)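 Male mouse brain (minus cerebellum) membranes in pH 7.4 Hepes buffer are exposed to ligand for 30 min at 25 °C, then centrifuged and washed 10 times (resuspended in Hepes, 10 min at 37 °C, recentrifuged). Pellets are labelled with 2 nM final [3H]dihydromorphine for 20 min at 25 °C; 1 µM naltrexone defines nonspecific binding. Occupancy is the loss of specific binding versus a ligand-free control treated identically, counted by scintillation. Mean ± SD of triplicates.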

[5] = biological target: T1, Opioid receptor (Mus musculus); test: Binding to mouse brain membranes expressed as percentage of receptor occupancy determined from difference in specific binding of [3H]dihydromorphine obtained after 10 wash procedures.; details: Membrane; in short: as §3
[6] = biological target: T1, Opioid receptor (Mus musculus); test: Binding to mouse brain membranes expressed as percentage of receptor occupancy determined from difference in specific binding of [3H]dihydromorphine obtained after 3 wash procedures.; details: Membrane
In short: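 Mouse forebrain membranes in Hepes buffer, pH 7.4, are incubated with ligand for 30 min at 25 °C, then given 3 wash cycles, each a 10 min resuspension at 37 °C followed by centrifugation. Residual occupancy is measured with 2 nM [3H]dihydromorphine (20 min, 25 °C; nonspecific binding with 1 µM naltrexone) as the drop in specific binding relative to a washed control without ligand. Mean ± SD, triplicate.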

[7] = biological target: T1, Opioid receptor (Mus musculus); test: Binding to mouse brain membranes expressed as percentage of receptor occupancy determined from difference in specific binding of [3H]dihydromorphine obtained after 5 wash procedures.; details: Membrane
In short: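 Ligand pretreatment of male mouse brain membranes runs 30 min at 25 °C, followed by 5 washes in Hepes buffer pH 7.4 (10 min at 37 °C each, then recentrifuged). Specific binding of 2 nM [3H]dihydromorphine (20 min at 25 °C, minus binding with 1 µM naltrexone) is compared with an identically washed ligand-free control to give percent occupancy. Triplicate, mean ± SD.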

[8] = biological target: T1, Opioid receptor (Mus musculus); test: Binding to mouse brain membranes expressed as percentage of receptor occupancy determined from difference in specific binding of [3H]dihydromorphine obtained prewashed.; details: Membrane; in short: as §2

T1 sequence (P32300 whole entry, looked up): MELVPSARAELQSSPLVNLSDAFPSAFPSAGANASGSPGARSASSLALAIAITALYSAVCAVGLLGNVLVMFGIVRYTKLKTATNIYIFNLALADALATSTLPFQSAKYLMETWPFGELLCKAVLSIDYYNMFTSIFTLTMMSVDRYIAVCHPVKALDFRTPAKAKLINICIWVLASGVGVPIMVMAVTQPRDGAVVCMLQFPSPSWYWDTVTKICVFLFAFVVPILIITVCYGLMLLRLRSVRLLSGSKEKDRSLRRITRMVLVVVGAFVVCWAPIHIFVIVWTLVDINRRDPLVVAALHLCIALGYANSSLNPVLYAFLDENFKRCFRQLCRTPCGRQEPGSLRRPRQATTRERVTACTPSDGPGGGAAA
T1 sequence (P33534 whole entry, looked up): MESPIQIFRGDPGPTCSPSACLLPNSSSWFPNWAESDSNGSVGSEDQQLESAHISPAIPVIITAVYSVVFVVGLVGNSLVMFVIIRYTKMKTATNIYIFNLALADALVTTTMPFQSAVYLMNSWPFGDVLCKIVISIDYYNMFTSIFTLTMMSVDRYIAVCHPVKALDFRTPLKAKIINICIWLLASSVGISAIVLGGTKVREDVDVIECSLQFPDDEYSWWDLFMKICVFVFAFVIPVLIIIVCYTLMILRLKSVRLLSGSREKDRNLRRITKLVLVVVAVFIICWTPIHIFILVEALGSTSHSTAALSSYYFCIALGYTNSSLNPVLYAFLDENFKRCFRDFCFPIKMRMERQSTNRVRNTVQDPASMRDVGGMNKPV
T1 sequence (P42866 whole entry, looked up): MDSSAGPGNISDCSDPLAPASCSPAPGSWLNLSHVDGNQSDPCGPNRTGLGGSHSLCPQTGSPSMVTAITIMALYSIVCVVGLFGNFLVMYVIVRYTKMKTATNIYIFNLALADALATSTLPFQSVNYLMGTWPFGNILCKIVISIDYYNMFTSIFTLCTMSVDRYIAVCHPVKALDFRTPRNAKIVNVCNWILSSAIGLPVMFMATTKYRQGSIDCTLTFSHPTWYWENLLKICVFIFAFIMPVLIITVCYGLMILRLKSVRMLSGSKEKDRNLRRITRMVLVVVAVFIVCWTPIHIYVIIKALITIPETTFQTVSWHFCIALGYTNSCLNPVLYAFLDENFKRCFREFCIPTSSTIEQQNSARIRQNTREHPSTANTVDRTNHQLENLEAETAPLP

Structure (SMILES) | Receptor occupancy [1] | Receptor occupancy [2] | Receptor occupancy [3] | Receptor occupancy [4] | Receptor occupancy [5] | Receptor occupancy [6] | Receptor occupancy [7] | Receptor occupancy [8]
CCCCCCCCCCCCCCCC(=O)N[C@@H]1CC[C@@]2(O)[C@H]3Cc4ccc(O)c5c4[C@@]2(CCN3CC2CC2)[C@H]1O5 | 93% | 58% | 38% | 2% | – | – | – | –
CCCCCCCC/C=C/CCCCCCCC(=O)N[C@@H]1CC[C@@]2(O)[C@H]3Cc4ccc(O)c5c4[C@@]2(CCN3CC2CC2)[C@H]1O5 | 95% | 93% | 64% | 32% | – | – | – | –
CCCCCCCCCCCCCCCC(=O)N[C@H]1CC[C@@]2(O)[C@H]3Cc4ccc(O)c5c4[C@@]2(CCN3CC2CC2)[C@H]1O5 | – | – | – | – | 3% | 85% | 35% | 24%
CCCCCCCCCCCCCCCCCC(=O)N[C@@H]1CC[C@@]2(O)[C@H]3Cc4ccc(O)c5c4[C@@]2(CCN3CC2CC2)[C@H]1O5 | 89% | 48% | 34% | 2% | – | – | – | –
CCCCCCCCCCCCCCCCCC(=O)N[C@H]1CC[C@@]2(O)[C@H]3Cc4ccc(O)c5c4[C@@]2(CCN3CC2CC2)[C@H]1O5 | 77% | 42% | 18% | 6% | – | – | – | –
CCCCC/C=C/C/C=C/CCCCCCCC(=O)N[C@@H]1CC[C@@]2(O)[C@H]3Cc4ccc(O)c5c4[C@@]2(CCN3CC2CC2)[C@H]1O5 | 94% | 96% | 84% | 53% | – | – | – | –
CC(=O)N[C@H]1CC[C@@]2(O)[C@H]3Cc4ccc(O)c5c4[C@@]2(CCN3CC2CC2)[C@H]1O5 | – | – | – | – | – | 2% | – | –
CC/C=C/C/C=C/C/C=C/CCCCCCCC(=O)N[C@@H]1CC[C@@]2(O)[C@H]3Cc4ccc(O)c5c4[C@@]2(CCN3CC2CC2)[C@H]1O5 | 92% | 95% | 85% | 86% | – | – | – | –
CCCCC/C=C/C/C=C/CCCCCCCC(=O)N[C@H]1CC[C@@]2(O)[C@H]3Cc4ccc(O)c5c4[C@@]2(CCN3CC2CC2)[C@H]1O5 | 93% | 93% | 73% | 46% | – | – | – | –
Oc1ccc2c3c1O[C@H]1/C(=N\N=C4/CC[C@@]5(O)[C@H]6Cc7ccc(O)c8c7[C@@]5(CCN6CC5CC5)[C@H]4O8)CC[C@@]4(O)[C@@H](C2)N(CC2CC2)CC[C@]314 | – | – | – | – | 2% | 35% | -1% | –
CC/C=C/C/C=C/C/C=C/CCCCCCCC(=O)NN[C@@H]1CC[C@@]2(O)[C@H]3Cc4ccc(O)c5c4[C@@]2(CCN3CC2CC2)[C@H]1O5 | 93% | 46% | – | 38% | – | – | – | –
CC/C=C/C/C=C/C/C=C/CCCCCCCC(=O)N[C@H]1CC[C@@]2(O)[C@H]3Cc4ccc(O)c5c4[C@@]2(CCN3CC2CC2)[C@H]1O5 | 94% | 89% | 69% | 84% | – | – | – | –
CCCCCCCC/C=C/CCCCCCCC(=O)N[C@H]1CC[C@@]2(O)[C@H]3Cc4ccc(O)c5c4[C@@]2(CCN3CC2CC2)[C@H]1O5 | 98% | 54% | 42% | 21% | – | – | – | –
CC(=O)N[C@@H]1CC[C@@]2(O)[C@H]3Cc4ccc(O)c5c4[C@@]2(CCN3CC2CC2)[C@H]1O5 | – | – | – | – | – | 4% | – | –
CCCCCCCCCCCCCCCCCC(=O)NN[C@@H]1CC[C@@]2(O)[C@H]3Cc4ccc(O)c5c4[C@@]2(CCN3CC2CC2)[C@H]1O5 | 38% | 4% | – | – | – | – | – | –
CCCCCCCCCCCCCCCC(=O)NN[C@@H]1CC[C@@]2(O)[C@H]3Cc4ccc(O)c5c4[C@@]2(CCN3CC2CC2)[C@H]1O5 | 33% | 2% | – | – | – | – | – | –
